Columns and labels:
Format in all cases: functional
HCT-116 = assay: Cytotoxicity against human HCT116 cells assessed as cell growth at 10 uM; settings: read-out: Activity
Method in brief: (§1)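 Single-dose NCI-60 screen at 10 µM. Cells were grown in RPMI 1640 with 5% FBS and 2 mM L-glutamine, then treated for 48 h at 37 °C. Protein was measured by SRB staining with absorbance at 515 nm. Percentage growth was recorded, and inhibition percentage was calculated as 100 minus growth percentage.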

ACHN = assay: Cytotoxicity against human ACHN cells assessed as cell growth at 10 uM; settings: read-out: Activity; method in brief: as §1
SK-MEL-28 = assay: Cytotoxicity against human SK-MEL-28 cells assessed as cell growth at 10 uM; settings: read-out: Activity
Method in brief: (§2)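 NCI-60 screen: cells grown in RPMI 1640 with 5% FBS and 2 mM L-glutamine, plated at 5000–40,000 cells/well according to doubling time, and preincubated 24 h at 37 °C, 5% CO2. The single 10 µM dose (DMSO stock) was added, then incubated 48 h. Cells were TCA-fixed and stained with 0.4% SRB, read at 515 nm, and growth % calculated against time-zero and control plates.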

OVCAR-5 = assay: Cytotoxicity against human OVCAR5 cells assessed as cell growth at 10 uM; settings: read-out: Activity; method in brief: as §2
A498 = assay: Cytotoxicity against human A498 cells assessed as cell growth at 10 uM; settings: read-out: Activity; method in brief: as §1
Malme-3M = assay: Cytotoxicity against human MALME-3M cells assessed as cell growth at 10 uM; settings: read-out: Activity; method in brief: as §2
HT-29 = assay: Cytotoxicity against human HT-29 cells assessed as cell growth at 10 uM; settings: read-out: Activity; method in brief: as §1
SW-620 = assay: Cytotoxicity against human SW620 cells assessed as cell growth at 10 uM; settings: read-out: Activity; method in brief: as §2
OVCAR-4 = assay: Cytotoxicity against human OVCAR4 cells assessed as cell growth at 10 uM; settings: read-out: Activity; method in brief: as §2
CCRF-CEM = assay: Cytotoxicity against human CCRF-CEM cells assessed as cell growth at 10 uM; settings: read-out: Activity; method in brief: as §1
T47D = assay: Cytotoxicity against human T47D cells assessed as cell growth at 10 uM; settings: read-out: Activity; method in brief: as §2
K562 = assay: Cytotoxicity against human K562 cells assessed as cell growth at 10 uM; settings: read-out: Activity; method in brief: as §1
NCI-H23 = assay: Cytotoxicity against human NCI-H23 cells assessed as cell growth at 10 uM; settings: read-out: Activity; method in brief: as §2
MDA-MB-435 = assay: Cytotoxicity against human MDA-MB-435 cells assessed as cell growth at 10 uM; settings: read-out: Activity; method in brief: as §2
MOLT-4 = assay: Cytotoxicity against human MOLT4 cells assessed as cell growth at 10 uM; settings: read-out: Activity; method in brief: as §2
NCI-H460 = assay: Cytotoxicity against human NCI-H460 cells assessed as cell growth at 10 uM; settings: read-out: Activity; method in brief: as §2
COLO 205 = assay: Cytotoxicity against human COLO205 cells assessed as cell growth at 10 uM; settings: read-out: Activity; method in brief: as §1
UO-31 = assay: Cytotoxicity against human UO31 cells assessed as cell growth at 10 uM; settings: read-out: Activity; method in brief: as §2
UACC-257 = assay: Cytotoxicity against human UACC257 cells assessed as cell growth at 10 uM; settings: read-out: Activity; method in brief: as §2
KM12 = assay: Cytotoxicity against human KM12 cells assessed as cell growth at 10 uM; settings: read-out: Activity; method in brief: as §2
SK-MEL-2 = assay: Cytotoxicity against human SK-MEL-2 cells assessed as cell growth at 10 uM; settings: read-out: Activity; method in brief: as §2
[1] = Growth inhibition of human NCI60 cells at 10 uM after 48 hrs by sulforhodamine B assay relative to control; settings: NCI60, 48 h, read-out: GI
Method in brief: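 Single-dose NCI screen at 10 µM across the 60-line panel, 48 h exposure at 37 °C after a 24 h preincubation. Adherent cells were fixed with cold TCA and stained with 0.4% SRB, and absorbance was read at 515 nm. Inhibition % was taken as 100 minus growth %, and the mean across all lines was reported.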

UACC-62 = assay: Cytotoxicity against human UACC62 cells assessed as cell growth at 10 uM; settings: read-out: Activity; method in brief: as §2
SK-MEL-5 = assay: Cytotoxicity against human SK-MEL-5 cells assessed as cell growth at 10 uM; settings: read-out: Activity; method in brief: as §2
M14 = assay: Cytotoxicity against human M14 cells assessed as cell growth at 10 uM; settings: read-out: Activity; method in brief: as §2
NCI-H522 = assay: Cytotoxicity against human NCI-H522 cells assessed as cell growth at 10 uM; settings: read-out: Activity; method in brief: as §2
MCF7 = assay: Cytotoxicity against human MCF7 cells assessed as cell growth at 10 uM; settings: read-out: Activity; method in brief: as §2
HOP-62 = assay: Cytotoxicity against human HOP62 cells assessed as cell growth at 10 uM; settings: read-out: Activity; method in brief: as §1
MDA-MB-231 = assay: Cytotoxicity against human MDA-MB-231 cells assessed as cell growth at 10 uM; settings: read-out: Activity; method in brief: as §2
DU-145 = assay: Cytotoxicity against human DU145 cells assessed as cell growth at 10 uM; settings: read-out: Activity; method in brief: as §1
SR = assay: Cytotoxicity against human SR cells assessed as cell growth at 10 uM; settings: read-out: Activity; method in brief: as §2
SF-295 = assay: Cytotoxicity against human SF295 cells assessed as cell growth at 10 uM; settings: read-out: Activity; method in brief: as §2
LOX IMVI = assay: Cytotoxicity against human LOXIMVI cells assessed as cell growth at 10 uM; settings: read-out: Activity; method in brief: as §2
HCT-15 = assay: Cytotoxicity against human HCT15 cells assessed as cell growth at 10 uM; settings: read-out: Activity; method in brief: as §1
NCI-H322M = assay: Cytotoxicity against human NCI-H322M cells assessed as cell growth at 10 uM; settings: read-out: Activity; method in brief: as §2
SF-539 = assay: Cytotoxicity against human SF539 cells assessed as cell growth at 10 uM; settings: read-out: Activity; method in brief: as §2
PC-3 = assay: Cytotoxicity against human PC3 cells assessed as cell growth at 10 uM; settings: read-out: Activity; method in brief: as §2
SN12C = assay: Cytotoxicity against human SN12C cells assessed as cell growth at 10 uM; settings: read-out: Activity; method in brief: as §2
[2] = Cytotoxicity against human Hs 578T cells assessed as cell growth at 10 uM; settings: read-out: Activity; method in brief: as §1
OVCAR-8 = assay: Cytotoxicity against human OVCAR8 cells assessed as cell growth at 10 uM; settings: read-out: Activity; method in brief: as §2
MDA-MB-468 = assay: Cytotoxicity against human MDA-MB-468 cells assessed as cell growth at 10 uM; settings: read-out: Activity; method in brief: as §2
NCI/ADR-RES = assay: Cytotoxicity against human NCI/ADR-RES cells assessed as cell growth at 10 uM; settings: read-out: Activity; method in brief: as §2
HOP-92 = assay: Cytotoxicity against human HOP92 cells assessed as cell growth at 10 uM; settings: read-out: Activity; method in brief: as §1
U-251 = assay: Cytotoxicity against human U251 cells assessed as cell growth at 10 uM; settings: read-out: Activity; method in brief: as §2
A549 = assay: Cytotoxicity against human A549 cells assessed as cell growth at 10 uM; settings: read-out: Activity; method in brief: as §1
[3] = Cytotoxicity against human […] cells assessed as cell growth at 10 uM; settings: read-out: Activity; method in brief: as §2
NCI-H226 = assay: Cytotoxicity against human NCI-H226 cells assessed as cell growth at 10 uM; settings: read-out: Activity; method in brief: as §2
CAKI-1 = assay: Cytotoxicity against human Caki1 cells assessed as cell growth at 10 uM; settings: read-out: Activity; method in brief: as §1
786-0 = assay: Cytotoxicity against human 786-0 cells assessed as cell growth at 10 uM; settings: read-out: Activity; method in brief: as §1
HCC 2998 = assay: Cytotoxicity against human HCC2998 cells assessed as cell growth at 10 uM; settings: read-out: Activity; method in brief: as §1
EKVX = assay: Cytotoxicity against human EKVX cells assessed as cell growth at 10 uM; settings: read-out: Activity; method in brief: as §1
RXF 393 = assay: Cytotoxicity against human RXF393 cells assessed as cell growth at 10 uM; settings: read-out: Activity; method in brief: as §2
HL-60(TB) = assay: Cytotoxicity against human HL-60(TB) cells assessed as cell growth at 10 uM; settings: read-out: Activity
Method in brief: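 NCI 60-cell panel screen at a single concentration of 10 µM. Cells are grown in RPMI 1640 with 5% FBS and 2 mM L-glutamine and read by SRB protein staining at 515 nm. Percent growth is measured relative to time-zero and untreated controls; inhibition % is 100 minus growth %.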

SNB-19 = assay: Cytotoxicity against human SNB19 cells assessed as cell growth at 10 uM; settings: read-out: Activity; method in brief: as §2
BT-549 = assay: Cytotoxicity against human BT549 cells assessed as cell growth at 10 uM; settings: read-out: Activity; method in brief: as §1
SNB-75 = assay: Cytotoxicity against human SNB75 cells assessed as cell growth at 10 uM; settings: read-out: Activity; method in brief: as §2
SK-OV-3 = assay: Cytotoxicity against human SKOV3 cells assessed as cell growth at 10 uM; settings: read-out: Activity; method in brief: as §2
OVCAR-3 = assay: Cytotoxicity against human OVCAR-3 cells assessed as cell growth at 10 uM; settings: read-out: Activity; method in brief: as §2
IGROV-1 = assay: Cytotoxicity against human IGROV1 cells assessed as cell growth at 10 uM; settings: read-out: Activity; method in brief: as §1
SF-268 = assay: Cytotoxicity against human SF268 cells assessed as cell growth at 10 uM; settings: read-out: Activity; method in brief: as §2
TK-10 = assay: Cytotoxicity against human TK10 cells assessed as cell growth at 10 uM; settings: read-out: Activity; method in brief: as §2

COc1cc(C)cc(-c2nn(CC#N)cc2-c2ccnc(-c3ccc(C#N)cc3)c2)c1
growth at 10 µM (HCT-116): 80.3%
growth at 10 µM (ACHN): 81.4%
growth at 10 µM (SK-MEL-28): 104%
growth at 10 µM (OVCAR-5): 97.9%
growth at 10 µM (A498): 82.2%
growth at 10 µM (Malme-3M): 111%
growth at 10 µM (HT-29): 85.2%
growth at 10 µM (SW-620): 101%
growth at 10 µM (OVCAR-4): 76.2%
growth at 10 µM (CCRF-CEM): 85.6%
growth at 10 µM (T47D): 37.6%
growth at 10 µM (K562): 82%
growth at 10 µM (NCI-H23): 83.1%
growth at 10 µM (MDA-MB-435): 102%
growth at 10 µM (MOLT-4): 71.8%
growth at 10 µM (NCI-H460): 104%
growth at 10 µM (COLO 205): 95.8%
growth at 10 µM (UO-31): 64.2%
growth at 10 µM (UACC-257): 89.8%
growth at 10 µM (KM12): 102%
growth at 10 µM (SK-MEL-2): 89.9%
inhibition of growth at 10 µM [1]: 14.4%
growth at 10 µM (UACC-62): 59.4%
growth at 10 µM (SK-MEL-5): 63.4%
growth at 10 µM (M14): 104%
growth at 10 µM (NCI-H522): 70.4%
growth at 10 µM (MCF7): 43.3%
growth at 10 µM (HOP-62): 96.5%
growth at 10 µM (MDA-MB-231): 80.8%
growth at 10 µM (DU-145): 109%
growth at 10 µM (SR): 106%
growth at 10 µM (SF-295): 102%
growth at 10 µM (LOX IMVI): 80.7%
growth at 10 µM (HCT-15): 75.9%
growth at 10 µM (NCI-H322M): 91.3%
growth at 10 µM (SF-539): 89.1%
growth at 10 µM (PC-3): 85.9%
growth at 10 µM (SN12C): 85.1%
growth at 10 µM [2]: 93.4%
growth at 10 µM (OVCAR-8): 84.2%
growth at 10 µM (MDA-MB-468): 42.9%
growth at 10 µM (NCI/ADR-RES): 76.8%
growth at 10 µM (HOP-92): 75.3%
growth at 10 µM (U-251): 91.2%
growth at 10 µM (A549): 83.6%
growth at 10 µM [3]: 89.7%
growth at 10 µM (NCI-H226): 78.8%
growth at 10 µM (CAKI-1): 82.2%
growth at 10 µM (786-0): 96.5%
growth at 10 µM (HCC 2998): 89.3%
growth at 10 µM (EKVX): 92%
growth at 10 µM (RXF 393): 76.5%
growth at 10 µM (HL-60(TB)): 93.6%
growth at 10 µM (SNB-19): 79.1%
growth at 10 µM (BT-549): 99.3%
growth at 10 µM (SNB-75): 57.4%
growth at 10 µM (SK-OV-3): 90.3%
growth at 10 µM (OVCAR-3): 102%
growth at 10 µM (IGROV-1): 90.9%
growth at 10 µM (SF-268): 106%
growth at 10 µM (TK-10): 84.7%

Reference: ChEMBL document CHEMBL1165950, “Design and synthesis of new potent anticancer pyrazoles with high FLT3 kinase inhibitory selectivity” (Bioorg Med Chem, 2010)
